The data set is described as follows: Toxicity liver stage against HepG2, at 10uM. The class given is cell-based. The note with it: human, HepG2-A16-CD81EGFP cells; read-out: INHIBITION
Details: test concentration 10 uM, cell line HepG2-A16-CD81EGFP. The procedure, abridged:
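Uninfected HepG2-A16-CD81EGFP cells, 3 × 10^3 per well, 1536-well, plated on prespotted compound at 10 μM final, parasite-free screening media added to match infected plates; puromycin 10 μM positive, DMSO 0.5% negative; run in parallel with 48 h PbLuc assay at 37 °C, 5% CO2; viability by CellTiter-Glo luminescence, normalized to controls.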
`Cc1ccc2[nH]c3c(c2c1)CN(C(=O)CN(C)CC1OCCO1)CC3`: the cytotoxicity at 10 µM stood at 6.5%.

Take `Cc1cc(CN2CCN3C[C@H](c4ccccc4)[C@@H](CO)[C@H]3C2)on1`: the cytotoxicity at 10 µM amounted to 7.66%.

Turning to `COc1ccc(C2CC(=O)Oc3cc(C)[nH]c(=O)c32)cc1O` (configuration not stated), the cytotoxicity at 10 µM is -4.47%.

As to `CN(C)S(=O)(=O)c1ccc(-c2nc(C#N)c(NC3CC3)o2)o1`, the cytotoxicity at 10 µM is -18.4%.

With `CNC(=O)[C@H]1CC[C@@H]2[C@@H](CCN2C(=O)N(C)C)O1`, the cytotoxicity at 10 µM came out at 6.86%.

`Cn1cc(-c2nc(C3CCN(S(C)(=O)=O)CC3)cc3c2ncn3C)cn1`: the cytotoxicity at 10 µM was 1.39%.

Take `CC(=O)N1CCc2ncc(CNC(=O)C3CCC3)n2CC1`: the cytotoxicity at 10 µM came out at 7.48%.

Turning to `O=C(NCc1ccc(Cl)cc1)C1CCCN(c2ccc3nncn3n2)C1` (configuration not stated), the cytotoxicity at 10 µM turned out to be 6.44%.

Consider `Cc1ccc(C(=O)N2CCCC3(CCCC(=O)N3C)C2)cc1F` (configuration not stated), for which the cytotoxicity at 10 µM was 4.12%.

In the case of `Cc1c[nH]nc1C1CCCN1Cc1ccncc1` (configuration not stated), the cytotoxicity at 10 µM is 13.1%.

As for `CNc1cc(C2CCN2c2ncccn2)nc(C)n1` (configuration not stated), the cytotoxicity at 10 µM came out at 1.72%.

On to `CCCNC(=O)Nc1ncc(-c2cccnc2)s1`, for which the cytotoxicity at 10 µM amounted to 3.11%.

For `COCCN1CCC(c2nc3cc(C)ccc3[nH]2)CC1`, the cytotoxicity at 10 µM is -0.621%.

`Cc1cccc(NC(=O)c2cncc(C3CCNCC3)n2)n1`: the cytotoxicity at 10 µM was found to be 0.691%.

With `NC1(CN2CCCCC2)CCCCC1`, the cytotoxicity at 10 µM turned out to be 1.46%.

On to `CNc1cc(C2CCCN(C(=O)c3ccc(=O)[nH]n3)C2)ccn1` (configuration not stated), for which the cytotoxicity at 10 µM was -11.8%.

For `O=C(CN1CCCC(c2noc(C3CC3)n2)C1)N1CCCC1` (configuration not stated), the cytotoxicity at 10 µM was 1.87%.

For `CC(NCc1cnn(C)c1)c1noc(-c2ccc(Cl)cc2)n1` (configuration not stated), the cytotoxicity at 10 µM came out at 3.97%.

Regarding `O=C1CSc2ccc(C(=O)N3CCCC(n4ccnc4)C3)cc2N1` (configuration not stated), the cytotoxicity at 10 µM was -8.44%.

Consider `N#CCCN(CC1CCOC1)Cn1ccc(-c2ccccc2)n1` (configuration not stated), for which the cytotoxicity at 10 µM is -3.8%.

In the case of `N#CCCN(CC1CCOC1)Cn1ccc(-c2cccs2)n1` (configuration not stated), the cytotoxicity at 10 µM worked out at 10.9%.

`CC(C)(NCc1cccc(C#N)c1)c1ccc2c(c1)OCO2`: the cytotoxicity at 10 µM came to 3.34%.

As for `CN(C)Cc1nc(C(C)(C)NC(=O)c2ccc3ccccc3c2)no1`, the cytotoxicity at 10 µM is -2.22%.

On to `C=C(C)CN(c1cn[nH]c1)S(=O)(=O)c1cccc(C#N)c1`, for which the cytotoxicity at 10 µM is 3.84%.

Take `CCN(CC)C(=O)N1CCN(CCc2ccncc2)CC1`: the cytotoxicity at 10 µM is -38.9%.

`CSCc1ccc(CNCCN2CCOCC2)o1`: the cytotoxicity at 10 µM is -0.583%.

For `Cc1cc(NCCC(=O)NC2CCS(=O)(=O)C2)nc(-c2ccncc2)n1` (configuration not stated), the cytotoxicity at 10 µM was -6.74%.

`COCCN1CCC(NC(=O)NCC2(c3ccccc3)CC2)C1` (configuration not stated): the cytotoxicity at 10 µM was 0.814%.

On to `O=C(Nc1ccc(Cl)cn1)C1CCCN(Cc2ccccn2)C1` (configuration not stated), for which the cytotoxicity at 10 µM was -10.5%.

For the compound `CS(=O)(=O)CCCC(=O)Nc1cc(Cl)c(Cl)cn1`, the cytotoxicity at 10 µM was 2.69%.

Regarding `Cc1nn(C)c(N2CCCN(C)CC2)c1CNC(=O)CC(C)(C)C`, the cytotoxicity at 10 µM is 8%.

For the compound `Cc1csc(CNC(=O)NCC(O)c2ccc(F)cc2)n1` (configuration not stated), the cytotoxicity at 10 µM amounted to 12.1%.

`N#Cc1cccc(S(=O)(=O)N2CCCCC2C(N)=O)c1` (configuration not stated): the cytotoxicity at 10 µM is 0.645%.

With `Cn1cnn(Cc2c(F)cccc2Br)c1=O`, the cytotoxicity at 10 µM was found to be 4.48%.

`O=C(CCN1CCOC1=O)N(Cc1ccncc1)CC1CCCO1` (configuration not stated): the cytotoxicity at 10 µM came to 0.606%.

For the compound `CN(Cc1ccccc1)C(=O)CN1CCCC1c1cnn(C)c1` (configuration not stated), the cytotoxicity at 10 µM was found to be 6.91%.

Turning to `Cc1ccc(C(=O)N2CCOc3nc(C)ccc32)c(F)c1`, the cytotoxicity at 10 µM is -2.71%.

On to `CCN1CCCN(S(=O)(=O)c2cnc3onc(C)c3c2)CC1`, for which the cytotoxicity at 10 µM amounted to 4.62%.

In the case of `CC(Cn1cccn1)NC(=O)c1ccsc1` (configuration not stated), the cytotoxicity at 10 µM is -5.2%.

In the case of `Cc1cnc(CNC(=O)N(Cc2ccccc2)CC(C)(C)O)s1`, the cytotoxicity at 10 µM is -3.22%.

For `CC(NC(=O)NCCN1CCCCCC1=O)c1ccc(Cl)s1` (configuration not stated), the cytotoxicity at 10 µM was -0.331%.

As for `Cc1cccc(S(=O)(=O)N2C[C@@H]3C[C@@H](c4nnc(C)[nH]4)O[C@@H]3C2)c1`, the cytotoxicity at 10 µM turned out to be 9.59%.

For `COC[C@@]12CC[C@@H](N3CCOCC3)C[C@H]1CCN(c1nc(CO)cs1)C2`, the cytotoxicity at 10 µM was -3.61%.

Take `COCc1cc(NCc2ccccc2-n2cncn2)ncn1`: the cytotoxicity at 10 µM is -0.132%.

On to `O=C(c1cnn2ccccc12)N1CCCC(OCc2ccccn2)C1` (configuration not stated), for which the cytotoxicity at 10 µM is -3.74%.

For `CCOC(=O)CCNC(=O)N1CCCC(CNC(=O)c2ccco2)C1` (configuration not stated), the cytotoxicity at 10 µM was determined as 14.9%.

`CN1CCC(n2nc(Cc3cccc(Cl)c3)nc2Cn2cnnn2)CC1`: the cytotoxicity at 10 µM was -12.4%.

For the compound `O=C(c1cnc(O)cc1O)N1CCCC(CCc2ccccc2F)C1` (configuration not stated), the cytotoxicity at 10 µM was -2.24%.

With `CNCCN1C(=O)CC[C@H]2CN(c3cnc4ccccc4n3)CC[C@H]21`, the cytotoxicity at 10 µM is -1.62%.

As for `Cc1cc(CN2CCN(C(C)C)C(CCO)C2)[nH]n1` (configuration not stated), the cytotoxicity at 10 µM is 4.86%.

As to `COCCn1cnnc1CNc1cc(C)nc2c(C)c(C)nn12`, the cytotoxicity at 10 µM was -0.715%.

With `Cc1cc(N[C@H]2CCCC[C@@H]2O)n2nccc2n1`, the cytotoxicity at 10 µM is -1.42%.

As to `Cc1ccc(C(=O)O)cc1-c1cccc2c1CCNC2`, the cytotoxicity at 10 µM turned out to be 7.56%.

Regarding `O=C(c1cc2ccccc2[nH]c1=O)N1CCC2(CCCNC2)C1` (configuration not stated), the cytotoxicity at 10 µM is -4.66%.

On to `COc1cccc(-c2ncc(CN3CC[C@H](CO)[C@@H](O)C3)s2)c1`, for which the cytotoxicity at 10 µM came out at 4.23%.

In the case of `COCc1noc(CN2CCC3(CC2)[C@H](O)C[C@@H]3OC)n1`, the cytotoxicity at 10 µM was 0.0851%.

As for `CN(CC(=O)Nc1ccon1)S(=O)(=O)c1cc(Cl)ccc1Cl`, the cytotoxicity at 10 µM was 0.424%.

`COc1ccc2c(C(=O)N(C)C)cc(-c3cnc(N)nc3)nc2c1`: the cytotoxicity at 10 µM is -3.3%.

Consider `COCc1c(C(=O)N2CCCC(C(=O)c3ccccc3)C2)noc1C` (configuration not stated), for which the cytotoxicity at 10 µM was -2.54%.

As for `COc1cccc(CN2CCN(CC(C)C)C(=O)C2C)c1O` (configuration not stated), the cytotoxicity at 10 µM was found to be 2.02%.

`COC(=O)c1cccc(S(=O)(=O)NC(=O)COC2CCCC2)c1`: the cytotoxicity at 10 µM was -1.03%.

Regarding `Cc1cnn(C2CN(Cc3nc(-c4ccsc4)no3)C2)c1`, the cytotoxicity at 10 µM is -3.88%.

Consider `CCc1nc(CNc2ccc(C(=O)N3CCSCC3)cc2C)no1`, for which the cytotoxicity at 10 µM was -6.99%.

In the case of `Cc1cc(CN(C)C2CCCN(c3cccnn3)C2)no1` (configuration not stated), the cytotoxicity at 10 µM was -2.45%.

Turning to `O=C(NCC1COC2(CCOCC2)O1)c1csc(-c2cccc(Cl)c2)n1` (configuration not stated), the cytotoxicity at 10 µM was -10.7%.

With `Cc1nc2cc(O)nn2c(C)c1CCC(=O)NCc1cc(Br)cs1`, the cytotoxicity at 10 µM was -3.04%.

As for `CC(=O)N(C)C(c1cccc(F)c1)c1ccccn1` (configuration not stated), the cytotoxicity at 10 µM is -1.63%.

As for `Cn1ccc(C(=O)Nc2cc(F)ccc2OCC2CCCO2)cc1=O` (configuration not stated), the cytotoxicity at 10 µM was -1.59%.

Turning to `Cc1cc(C)c(CNC(=O)NCC(O)c2ccccc2)c(=O)[nH]1` (configuration not stated), the cytotoxicity at 10 µM is -10%.

Consider `NC(=O)CC1CCN(C(=O)NCc2ccc(-c3ccn[nH]3)cc2)CC1`, for which the cytotoxicity at 10 µM is -2.38%.

Regarding `CCCc1n[nH]c(C2CN(C(=O)c3ccc4c(c3)COC4)CCO2)n1` (configuration not stated), the cytotoxicity at 10 µM is -12.4%.

Take `CCNc1cc2c(nn1)CCN(C(=O)Cc1c(C)nn(C)c1C)C2`: the cytotoxicity at 10 µM was -8.25%.

With `COc1cc(C(=O)NS(=O)(=O)c2ccc(C#N)cc2)ccc1C`, the cytotoxicity at 10 µM is -6.56%.

`COc1ccc(C(=O)NS(=O)(=O)c2cccc(C#N)c2)cc1`: the cytotoxicity at 10 µM was -2.97%.

As for `CCc1ncncc1C(=O)N1CCN(Cc2cscn2)CC1`, the cytotoxicity at 10 µM was determined as 0.512%.

For the compound `c1cncc(-c2noc(CN3CCn4c(nnc4C4CC4)C3)n2)c1`, the cytotoxicity at 10 µM was -8.69%.

In the case of `O=C(NCc1cc[nH]n1)NCC(c1ccccc1)N1CCOCC1` (configuration not stated), the cytotoxicity at 10 µM was -3.39%.

Take `Cc1nc2cc(=O)[nH]n2c(C)c1CC(=O)NCc1ccoc1`: the cytotoxicity at 10 µM is -10.4%.

With `Cc1cnn(CC2CN(c3nnc(C)c(C)c3C#N)CCO2)c1` (configuration not stated), the cytotoxicity at 10 µM is -5.25%.

Turning to `Cc1cnn(CC2CCCN2C(=O)c2cnc(-c3ccco3)s2)c1` (configuration not stated), the cytotoxicity at 10 µM was -7.43%.

`COC(=O)c1cccn1C1CCN(Cc2nc3ccccc3o2)CC1`: the cytotoxicity at 10 µM amounted to 1.81%.

In the case of `CC(=O)Nc1nc(CN2CCOC(Cn3nc(C)cc3C)C2)cs1` (configuration not stated), the cytotoxicity at 10 µM was 4.23%.

For `CC1CN(C(=O)CN(Cc2ccccc2)C2CC2)CCO1` (configuration not stated), the cytotoxicity at 10 µM was -16.1%.

For the compound `CN(Cc1cccc(F)c1)C(=O)CS(=O)(=O)Cc1ccc(Cl)c(Cl)c1`, the cytotoxicity at 10 µM is -4.67%.

Regarding `CC(C(=O)N1CCCN(c2ncccc2C#N)CC1)n1ccnc1` (configuration not stated), the cytotoxicity at 10 µM is -2.6%.

As to `COCC(=O)NC(C)Cc1cccc(OC)c1` (configuration not stated), the cytotoxicity at 10 µM is -10.6%.

`CCCc1noc(CCC(=O)N2CCCC2c2noc(C3CC3)n2)n1` (configuration not stated): the cytotoxicity at 10 µM is -9.98%.

For the compound `CCOc1ccnc(N2CCN(C(=O)c3cn[nH]c3CC)CC2)n1`, the cytotoxicity at 10 µM is -6.69%.

As to `N[C@@H](Cc1ccccc1)c1nnc(S(=O)(=O)Cc2ccc(Cl)cc2)o1`, the cytotoxicity at 10 µM worked out at 14.2%.

In the case of `c1csc(CN2CCCn3nnc(COCC4CC4)c3C2)n1`, the cytotoxicity at 10 µM is -101%.

For the compound `CNC(=O)CN1CC[C@H]2CN(C(=O)c3ccoc3)C[C@H]2C1`, the cytotoxicity at 10 µM was -2.8%.

For `COCC(=O)N1Cc2ccnn2CC(COCCN(C)C)C1` (configuration not stated), the cytotoxicity at 10 µM amounted to 6.82%.

Take `O=C(N1CCCC1)N1CCC2(CCN(Cc3ccccn3)C2=O)C1` (configuration not stated): the cytotoxicity at 10 µM was found to be 3.2%.

For `Cn1cc(CN2CCC[C@]3(C[C@@H](Oc4ccccn4)CO3)C2)cn1`, the cytotoxicity at 10 µM was 7.5%.

Take `c1cnc(N2CCC3(CCN(CC4CCOC4)CC3)CC2)nc1` (configuration not stated): the cytotoxicity at 10 µM was -1.22%.

Turning to `Fc1ccc(CN2CCC3(CC2)CC(c2cccnc2)CO3)cc1` (configuration not stated), the cytotoxicity at 10 µM is -4.85%.

Consider `COc1cccc(CC(=O)N2CC[C@@H](OC)[C@@H]2Cc2cccnc2)c1`, for which the cytotoxicity at 10 µM was found to be 3.71%.

Source of the values: ChEMBL document CHEMBL4513216, “Probing the Open Global Health Chemical Diversity Library for Multistage-Active Starting Points for Next-Generation Antimalarials” (ACS Infect Dis, 2020).
